Assay results from ChEMBL document CHEMBL3632584, “Further Optimization and Evaluation of Bioavailable, Mixed-Efficacy μ-Opioid Receptor (MOR) Agonists/δ-Opioid Receptor (DOR) Antagonists: Balancing MOR and DOR Affinities” (J Med Chem, 2015).
Active and inactive are the calls of the source.

What was measured:
[1] = molecular target: T1, Delta-type opioid receptor (Rattus norvegicus, UniProt P33533); assay: Displacement of [3H]diprenorphine from rat delta-opioid receptor expressed in C6 cell membrane for 1 hr by liquid scintillation counting analysis; format: cell membranes
[2] = molecular target: T2, Mu-type opioid receptor (Rattus norvegicus, UniProt P33535); assay: Displacement of [3H]diprenorphine from rat mu-opioid receptor expressed in C6 cell membrane for 1 hr by liquid scintillation counting analysis; format: cell membranes
[3] = molecular target: T2, Mu-type opioid receptor; assay: Agonist activity at rat mu-opioid receptor expressed in C6 cell membrane assessed as [35S]GTPgammaS binding for 1 hr by liquid scintillation counting analysis; format: functional, cell membranes
[4] = species on record: Rattus norvegicus; assay: Selectivity ratio, ratio of Ki for rat delta-opioid receptor to Ki for rat mu-opioid receptor
Outline: (§1)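 Competition for 0.2 nM [3H]diprenorphine in membranes (20 µg protein) from C6 cells with rat MOR or DOR, or CHO cells with human KOR. 50 mM Tris-HCl pH 7.4, 1 h at room temperature, then GF/C filtration, five buffer washes, scintillation counting. Nonspecific binding set with 10 µM naloxone. Ki from logistic fit. Mean ± S.E.M., ≥3 assays in duplicate. DOR/MOR ratio taken from the Ki values.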

[5] = molecular target: T3, Kappa-type opioid receptor (Homo sapiens, UniProt P41145); assay: Agonist activity at human kappa-opioid receptor expressed in CHO cell membrane assessed as [35S]GTPgammaS binding for 1 hr by liquid scintillation counting analysis; format: functional, cell membranes
[6] = tested on: Mus musculus; assay: Antinociceptive activity in C57BL/6 mouse assessed as tail withdrawal latency upto 10 mg/kg, ip measured after 30 mins by warm water tail withdrawal assay; format: functional, organism-based
[7] = molecular target: Mu-type opioid receptor (Rattus norvegicus) (UniProt P33535); assay: Agonist activity at rat mu-opioid receptor expressed in C6 cell membrane assessed as [35S]GTPgammaS binding for 1 hr by liquid scintillation counting analysis relative to 10 uM DAMGO; format: functional, cell membranes
[8] = molecular target: T3, Kappa-type opioid receptor; assay: Agonist activity at human kappa-opioid receptor expressed in CHO cell membrane assessed as [35S]GTPgammaS binding for 1 hr by liquid scintillation counting analysis relative to 10 uM U69593; format: functional, cell membranes
[9] = molecular target: Delta-type opioid receptor (Rattus norvegicus) (UniProt P33533); assay: Agonist activity at rat delta-opioid receptor expressed in C6 cell membrane assessed as [35S]GTPgammaS binding for 1 hr by liquid scintillation counting analysis relative to 10 uM DPDPE; format: functional, cell membranes
[10] = molecular target: T1, Delta-type opioid receptor; assay: Agonist activity at rat delta-opioid receptor expressed in C6 cell membrane assessed as [35S]GTPgammaS binding for 1 hr by liquid scintillation counting analysis; format: functional, cell membranes
[11] = molecular target: T3, Kappa-type opioid receptor; assay: Displacement of [3H]diprenorphine from human kappa-opioid receptor expressed in CHO cell membrane for 1 hr by liquid scintillation counting analysis; format: cell membranes; outline: as §1
[12] = tested on: Mus musculus; assay: Antinociceptive activity in C57BL/6 mouse assessed as tail withdrawal latency time at 10 mg/kg, ip measured after 30 mins by warm water tail withdrawal assay; format: functional
[13] = tested on: Plasma; assay: Stability in C57BL/6 mouse plasma after 30 mins; format: ADME, cell-free; details: 0.5 h
[14] = tested on: Mus musculus; assay: Antinociceptive activity in C57BL/6 mouse assessed as time duration of action at 10 mg/kg, ip measured after 30 mins by warm water tail withdrawal assay; format: functional
Outline: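 Male C57BL/6 mice given a single 10 mg/kg ip dose. Tail withdrawal from 50 °C water, 20 s cutoff, measured at varying times after dosing to follow duration of action. n=6.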

[15] = tested on: Mus musculus; assay: Antinociceptive activity in ip dosed C57BL/6 mouse assessed as tail withdrawal latency measured 30 mins after drug challenge by warm water tail withdrawal assay; format: functional; details: for ED50: C57BL/6, Tail, 0.5 h
[16] = tested on: Mus musculus; assay: Antinociceptive activity in ip dosed C57BL/6 mouse assessed as tail withdrawal latency pretreated with 1 mg/kg naltrexone for 30 mins measured 30 mins after drug challenge by warm water tail withdrawal assay; format: functional; details: C57BL/6, Tail
Outline: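 Male C57BL/6 mice pretreated ip with 1 mg/kg naltrexone or saline 30 min before cumulative ip dosing to 3.2, 10 and 32 mg/kg. Tail withdrawal latency from 50 °C water, 20 s cutoff, read 30 min after each dose. ED50 from the dose-response.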

T1 sequence (P33533 whole entry): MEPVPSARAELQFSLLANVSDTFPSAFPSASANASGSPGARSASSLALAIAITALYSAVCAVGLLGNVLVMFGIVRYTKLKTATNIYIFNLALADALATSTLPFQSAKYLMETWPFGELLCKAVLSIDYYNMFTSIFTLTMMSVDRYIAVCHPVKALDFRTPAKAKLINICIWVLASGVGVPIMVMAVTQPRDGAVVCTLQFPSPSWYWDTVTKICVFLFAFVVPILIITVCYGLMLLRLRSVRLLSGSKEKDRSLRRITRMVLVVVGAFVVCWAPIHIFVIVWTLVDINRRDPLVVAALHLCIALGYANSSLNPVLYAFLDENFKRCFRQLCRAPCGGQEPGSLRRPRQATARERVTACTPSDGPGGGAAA
Sequence of Delta-type opioid receptor (Rattus norvegicus) (P33533 whole entry): as above
Sequence of Mu-type opioid receptor (Rattus norvegicus) (P33535 whole entry): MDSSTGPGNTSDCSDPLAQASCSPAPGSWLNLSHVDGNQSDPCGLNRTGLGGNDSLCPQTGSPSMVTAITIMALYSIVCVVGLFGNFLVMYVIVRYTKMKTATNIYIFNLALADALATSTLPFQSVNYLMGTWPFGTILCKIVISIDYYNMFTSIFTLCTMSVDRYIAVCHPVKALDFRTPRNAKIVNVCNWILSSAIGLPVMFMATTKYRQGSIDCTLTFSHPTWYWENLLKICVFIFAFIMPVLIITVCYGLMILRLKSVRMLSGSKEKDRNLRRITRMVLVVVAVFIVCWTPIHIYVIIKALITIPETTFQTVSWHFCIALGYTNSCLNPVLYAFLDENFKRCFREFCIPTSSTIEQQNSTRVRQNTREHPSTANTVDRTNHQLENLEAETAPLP
T2 sequence (P33535 whole entry): as above
T3 sequence (P41145 whole entry): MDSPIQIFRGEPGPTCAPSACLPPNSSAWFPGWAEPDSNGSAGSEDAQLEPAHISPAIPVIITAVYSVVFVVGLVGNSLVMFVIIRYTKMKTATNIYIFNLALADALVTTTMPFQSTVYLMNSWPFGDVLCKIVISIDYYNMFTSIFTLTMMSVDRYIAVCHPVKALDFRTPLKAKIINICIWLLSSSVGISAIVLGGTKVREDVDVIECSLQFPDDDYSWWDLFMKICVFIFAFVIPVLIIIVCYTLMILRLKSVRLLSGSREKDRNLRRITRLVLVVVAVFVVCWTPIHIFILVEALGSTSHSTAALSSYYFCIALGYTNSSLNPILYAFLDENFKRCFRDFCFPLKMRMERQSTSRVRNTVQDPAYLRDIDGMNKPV

| SMILES | Ki [1] [nM] | Ki [2] [nM] | EC50 ([3]; read-out: EC50) [nM] | Ratio Ki [4] | EC50 ([5]; read-out: EC50) [nM] | Activity [6] | Activity [7] | Activity [8] | Activity [9] | EC50 ([10]; read-out: EC50) [nM] | Ki [11] [nM] | EC50 ([10]; c6) | EC50 ([5]; cho) | Time [12] [s] | Stability [13] | Time [14] [h] | ED50 [15] [mg/kg] | EC50 ([3]; c6) | ED50 [16] [mg/kg] | Activity [15] |
| --- | --- | --- | --- | --- | --- | --- | --- | --- | --- | --- | --- | --- | --- | --- | --- | --- | --- | --- | --- | --- |
| CC(=O)N1CC[C@@H](NC(=O)[C@@H](N)Cc2c(C)cc(O)cc2C)c2cc(CC3CCCCC3)ccc21 | 0.32 | 0.03 | 0.61 | 11 | 240 | inactive | 70% | 33% | 26% | 14 | 8.4 |  |  |  |  |  |  |  |  |  |
| Cc1cc(O)cc(C)c1C[C@H](N)C(=O)N[C@@H]1CCNc2ccc(CC3CCCCC3)cc21 | 3.4 | 0.043 | 2.6 | 79 | 97 | inactive | 57% | 36% | inactive |  | 6.2 | Not Active |  |  |  |  |  |  |  |  |
| Cc1cc(O)cc(C)c1C[C@H](N)C(=O)N[C@@H]1CCCc2ccc(Cc3ccccc3)cc21 | 4 | 0.045 | 2.9 |  |  |  | 64% |  |  |  | 19 | Not Active | Not Active | 14 |  |  |  |  |  |  |
| CC(=O)N1CC[C@@H](NC(=O)[C@@H](N)Cc2c(C)cc(O)cc2C)c2cc(Cc3ccccc3)ccc21 | 1.8 | 0.13 | 6 | 14 | > 1300 | inactive | 76% | 29% | 26% | 68 | 87 |  |  |  |  |  |  |  |  |  |
| CC(=O)N1CC[C@@H](NC(=O)[C@@H](N)Cc2c(C)cc(O)cc2C)c2cc(Cc3cccc4ccccc34)ccc21 | 1.3 | 0.06 | 0.48 | 22 |  | inactive | 70% | inactive | inactive |  | 4.3 | Not Active | Not Active |  | Stable |  |  |  |  |  |
| Cc1cc(O)cc(C)c1C[C@H](N)C(=O)N[C@@H]1CCNc2ccc(CC3CCc4ccccc43)cc21 (mixture of isomers) | 6.8 | 0.05 | 9 |  | 180 |  | 16% | 52% |  |  | 19 | Not Active |  |  |  |  |  |  |  |  |
| Cc1cc(O)cc(C)c1C[C@H](N)C(=O)N[C@@H]1CCNc2ccc(Cc3ccc4ccccc4c3)cc21 |  |  |  |  |  |  | 96% | inactive | inactive |  |  |  |  | 10 |  |  |  |  |  |  |
| Cc1cc(O)cc(C)c1C[C@H](N)C(=O)N[C@@H]1CCCc2ccc(Cc3cccc4ccccc34)cc21 | 5 | 0.39 | 14 | 13 |  | inactive | 58% | inactive | inactive |  | 63 | Not Active | Not Active |  |  |  |  |  |  |  |
| CC(=O)N1CC[C@@H](NC(=O)[C@@H](N)Cc2c(C)cc(O)cc2C)c2cc(CC3CCc4ccccc43)ccc21 (mixture of isomers) | 0.84 | 0.03 | 15 |  |  |  | 39% | 26% |  |  | 15 | Not Active |  |  |  |  |  |  |  |  |
| Cc1cc(O)cc(C)c1C[C@H](N)C(=O)N[C@@H]1CCCc2ccc(Cc3ccc4ccccc4c3)cc21 | 12 | 0.06 | 4.4 |  |  | inactive | 72% |  |  |  | 92 | Not Active | Not Active |  |  |  |  |  |  |  |
| Cc1cc(O)cc(C)c1C[C@H](N)C(=O)N[C@@H]1CCNc2ccc(Cc3cccc4ccccc34)cc21 |  |  |  |  |  |  | 93% |  | 15% |  |  |  |  |  |  |  |  |  |  |  |
| CC(=O)N1CC[C@@H](NC(=O)[C@@H](N)Cc2c(C)cc(O)cc2C)c2cc(CC3Cc4ccccc4C3)ccc21 | 0.44 | 0.05 | 0.56 | 9 | 610 |  | 84% | 60% | inactive |  | 12 | Not Active |  | 11 |  |  |  |  |  |  |
| Cc1cc(O)cc(C)c1C[C@H](N)C(=O)N[C@@H]1CCNc2ccc(Cc3ccccc3)cc21 |  |  |  |  |  |  |  |  |  |  |  |  |  |  |  | >1 |  |  |  |  |
| Cc1cc(O)cc(C)c1C[C@H](N)C(=O)N[C@@H]1CCNc2ccc(CC3Cc4ccccc4C3)cc21 |  |  |  | 26 |  | inactive | 86% | 38% | inactive |  |  |  | Not Active |  |  |  |  |  |  |  |
| CN1CC[C@]23c4c5ccc(O)c4O[C@H]2[C@@H](O)C=C[C@H]3[C@H]1C5 [MORPHINE] |  |  |  |  |  |  |  |  |  |  |  |  |  |  |  |  | 4.73 |  |  |  |
| Cc1cc(O)cc(C)c1C[C@H](N)C(=O)N[C@@H]1CCCc2ccc(CC3CCCCC3)cc21 | 14 |  |  | 117 | 350 |  | inactive | 25% | inactive |  | 20 | Not Active |  |  |  |  |  | Not Active |  |  |
| CC(=O)N1CC[C@@H](NC(=O)[C@@H](N)Cc2c(C)cc(O)cc2C)c2cc(Cc3ccc4ccccc4c3)ccc21 | 0.23 | 0.04 | 0.93 | 6 |  |  | 87% | inactive | inactive |  | 48 | Not Active | Not Active |  | Stable | >3 | 4.72 |  | 15.1 | Dose-dependent effect |
